Source: ChEMBL document CHEMBL1144932, “Design, synthesis, and biological properties of new bis(acridine-4-carboxamides) as anticancer agents” (J Med Chem, 2003)

Tests used:
[1] = species: Homo sapiens; assay: In vitro cytotoxic activity against human colon adenocarcinoma (HT-29).; assay type: functional
How it was run: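 HT29 cells were seeded at 2.5 × 10^4 cells/mL of medium and drug solutions were added. Exposure lasted 144 h. IC50 is the drug concentration inhibiting cell growth by 50%. Assays were run in triplicate.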

[2] = Apparent equilibrium constant for DNA binding (G-C); assay type: ADME
How it was run: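 Ethidium displacement at pH 7.0 in buffer of 10 mM Na2HPO4, 10 mM NaH2PO4, 1 mM EDTA with 1.26 μM ethidium bromide and 1 μM CT-DNA, [poly(dA-dT)]2 or [poly(dG-dC)]2. Drug stock (~5 mM in DMSO) added serially. Fluorescence read at 20 °C, excitation 546 nm, emission 595 nm. C50 is the mean of three determinations. Kapp = 1.26/C50 × 10^7.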

[3] = system: RPMI-8226; assay: Percent growth of leukemia RPMI-8226 cell line at compound concentration 10e-8 was determined; assay type: functional, Homo sapiens
How it was run: (§1)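 Cells in the NCI panel were exposed for 48 h to 10^-8, 10^-6 and 10^-4 or 10^-5 M drug. Growth is given as percent of untreated control (100%). Negative values are the percent of cells killed relative to the initial cell number.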

[4] = system: 786-0; assay: Percent growth of renal 786-0 cell line at compound concentration 10e-8 was determined; assay type: functional, Homo sapiens; how it was run: as §1
[5] = system: MCF7; assay: Percent growth of breast MCF-7 cell line at compound concentration 10e-8 was determined; assay type: functional, Homo sapiens; how it was run: as §1
[6] = system: MCF7; assay: Percent growth of breast MCF-7 cell line at compound concentration 10e-6 was determined; assay type: functional, Homo sapiens; how it was run: as §1
[7] = system: LOX IMVI; assay: Percent growth of melanoma LOX IMVI cell line at compound concentration 10e-5 was determined; assay type: functional, Homo sapiens; how it was run: as §1
[8] = system: MCF7; assay: Percent growth of breast MCF-7 cell line at compound concentration 10e-5 was determined; assay type: functional, Homo sapiens; how it was run: as §1
[9] = system: NCI-H460; assay: Percent growth of lung-NSC NCI-H460 cell line at compound concentration 10e-5 was determined; assay type: functional, Homo sapiens; how it was run: as §1
[10] = system: RPMI-8226; assay: Percent growth of leukemia RPMI-8226 cell line at compound concentration 10e-6 was determined; assay type: functional, Homo sapiens; how it was run: as §1
[11] = system: OVCAR-4; assay: Percent growth of ovarian OVCAR-4 cell line at compound concentration 10e-8 was determined; assay type: functional, Homo sapiens; how it was run: as §1
[12] = system: NCI-H460; assay: Percent growth of lung-NSC NCI-H460 cell line at compound concentration 10e-6 was determined; assay type: functional, Homo sapiens; how it was run: as §1
[13] = system: OVCAR-4; assay: Percent growth of ovarian OVCAR-4 cell line at compound concentration 10e-6 was determined; assay type: functional, Homo sapiens; how it was run: as §1
[14] = system: 786-0; assay: Percent growth of renal 786-0 cell line at compound concentration 10e-5 was determined; assay type: functional, Homo sapiens; how it was run: as §1
[15] = system: SNB-19; assay: Percent growth of CNS SNB-19 cell line at compound concentration 10e-8 was determined; assay type: functional, Homo sapiens; how it was run: as §1
[16] = system: HCT-116; assay: Percent growth of colon HCT116 cell line at compound concentration 10e-6 was determined; assay type: functional, Homo sapiens; how it was run: as §1
[17] = system: RPMI-8226; assay: Percent growth of leukemia RPMI-8226 cell line at compound concentration 10e-5 was determined; assay type: functional, Homo sapiens; how it was run: as §1
[18] = system: OVCAR-4; assay: Percent growth of ovarian OVCAR-4 cell line at compound concentration 10e-5 was determined; assay type: functional, Homo sapiens; how it was run: as §1
[19] = system: DU-145; assay: Percent growth of prostate DU-145 cell line at compound concentration 10e-6 was determined; assay type: functional, Homo sapiens; how it was run: as §1
[20] = system: LOX IMVI; assay: Percent growth of melanoma LOX IMVI cell line at compound concentration 10e-8 was determined; assay type: functional, Homo sapiens; how it was run: as §1
[21] = system: SNB-19; assay: Percent growth of CNS SNB-19 cell line at compound concentration 10e-5 was determined; assay type: functional, Homo sapiens; how it was run: as §1
[22] = system: NCI-H460; assay: Percent growth of lung-NSC NCI-H460 cell line at compound concentration 10e-8 was determined; assay type: functional, Homo sapiens; how it was run: as §1
[23] = system: DU-145; assay: Percent growth of prostate DU-145 cell line at compound concentration 10e-5 was determined; assay type: functional, Homo sapiens; how it was run: as §1
[24] = system: HCT-116; assay: Percent growth of colon HCT116 cell line at compound concentration 10e-8 was determined; assay type: functional, Homo sapiens; how it was run: as §1
[25] = system: HCT-116; assay: Percent growth of colon HCT116 cell line at compound concentration 10e-5 was determined; assay type: functional, Homo sapiens; how it was run: as §1
[26] = system: DU-145; assay: Percent growth of prostate DU-145 cell line at compound concentration 10e-8 was determined; assay type: functional, Homo sapiens; how it was run: as §1
[27] = system: LOX IMVI; assay: Percent growth of melanoma LOX IMVI cell line at compound concentration 10e-6 was determined; assay type: functional, Homo sapiens; how it was run: as §1
[28] = system: 786-0; assay: Percent growth of renal 786-0 cell line at compound concentration 10e-6 was determined; assay type: functional, Homo sapiens; how it was run: as §1
[29] = system: SNB-19; assay: Percent growth of CNS SNB-19 cell line at compound concentration 10e-6 was determined; assay type: functional, Homo sapiens; how it was run: as §1

CN(C)CCNC(=O)c1ccc(NCCN(C)C)c2c(O)c3cc(O)ccc3nc12
IC50 [1]: 2000 nM

CN(C)CCNC(=O)c1ccc(NCCN(C)CCNc2ccc(C(=O)NCCN(C)C)c3nc4ccccc4cc23)c2cc3ccccc3nc12
IC50 [1]: 470 nM | K app [2]: 7.2e+06 M⁻¹

CN(C)CCNC(=O)c1ccc(NCCN(C)CCNc2ccc(C(=O)NCCN(C)C)c3nc4ccc(O)cc4c(O)c23)c2c(O)c3cc(O)ccc3nc12
IC50 [1]: > 10000 nM | K app [2]: 1.4e+07 M⁻¹

COc1ccc2nc3c(C(=O)NCCN(C)C)ccc(NCCCN(C)CCCNc4ccc(C(=O)NCCN(C)C)c5nc6ccc(OC)cc6c(O)c45)c3c(O)c2c1
IC50 [1]: 39 nM | K app [2]: 1.4e+08 M⁻¹

CN(C)CCNC(=O)c1ccc(NCCN(C)C)c2cc3ccccc3nc12
IC50 [1]: 7 nM | K app [2]: 2.3e+08 M⁻¹

CN(C)CCNC(=O)c1ccc(NCCCN(C)CCCNc2ccc(C(=O)NCCN(C)C)c3nc4ccc([N+](=O)[O-])cc4c(O)c23)c2c(O)c3cc([N+](=O)[O-])ccc3nc12
Growth [3]: 12% | Growth [4]: 41% | IC50 [1]: < 0.1 nM | Growth [5]: 26% | Growth [6]: 0% | Growth [7]: -93% | Growth [8]: -86% | Growth [9]: -95% | Growth [10]: -44% | Growth [11]: 67% | Growth [12]: -31% | Growth [13]: 16% | Growth [14]: -95% | Growth [15]: 42% | Growth [16]: -5% | Growth [17]: -58% | Growth [18]: -72% | Growth [19]: -2% | Growth [20]: 28% | Growth [21]: -96% | Growth [22]: 28% | Growth [23]: -93% | Growth [24]: 31% | K app [2]: 2.3e+08 M⁻¹ | Growth [25]: -94% | Growth [26]: 55% | Growth [27]: -40% | Growth [28]: 6% | Growth [29]: -7%

CN(C)CCNC(=O)c1ccc(NCCN(C)C)c2c(=O)c3ccccc3[nH]c12
IC50 [1]: 94 nM

CN(C)CCNc1ccc(C(=O)NCCN(C)CCNC(=O)c2ccc(NCCN(C)C)c3c(O)c4ccccc4nc23)c2nc3ccccc3c(O)c12
IC50 [1]: 480 nM

CN(C)CCNc1ccc(C(=O)NCCN(C)CCN(C)CCNC(=O)c2ccc(NCCN(C)C)c3c(O)c4ccccc4nc23)c2nc3ccccc3c(O)c12
IC50 [1]: 290 nM

CN(C)CCNc1ccc(C(=O)NCCCNC(=O)c2ccc(NCCN(C)C)c3c(O)c4ccccc4nc23)c2nc3ccccc3c(O)c12
IC50 [1]: > 10000 nM

CN(CCCNC(=O)c1ccc(Cl)c2c(O)c3ccccc3nc12)CCCNC(=O)c1ccc(Cl)c2c(O)c3ccccc3nc12
IC50 [1]: 340 nM

CN(C)CCNc1ccc(C(=O)NCCCN(C)CCCNC(=O)c2ccc(NCCN(C)C)c3c(O)c4cc(O)ccc4nc23)c2nc3ccc(O)cc3c(O)c12
IC50 [1]: 800 nM

COc1ccc2nc3c(C(=O)NCCN(C)C)ccc(NCCN(C)CCNc4ccc(C(=O)NCCN(C)C)c5nc6ccc(OC)cc6c(O)c45)c3c(O)c2c1
IC50 [1]: 3300 nM | K app [2]: 8.8e+06 M⁻¹

CN(C)CCNc1ccc(C(=O)NCCN(C)CCNC(=O)c2ccc(NCCN(C)C)c3c(O)c4cc(O)ccc4nc23)c2nc3ccc(O)cc3c(O)c12
IC50 [1]: 8900 nM

CN(C)CCNc1ccc(C(=O)NCCCN(C)CCCNC(=O)c2ccc(NCCN(C)C)c3cc4ccccc4nc23)c2nc3ccccc3cc12
IC50 [1]: 230 nM

CN(C)CCNc1ccc(C(=O)NCCN(C)CCNC(=O)c2ccc(NCCN(C)C)c3cc4ccccc4nc23)c2nc3ccccc3cc12
IC50 [1]: 2000 nM

CN(C)CCNC(=O)c1ccc(NCCN(C)CCNc2ccc(C(=O)NCCN(C)C)c3nc4ccccc4c(O)c23)c2c(O)c3ccccc3nc12
IC50 [1]: 410 nM | K app [2]: 3.8e+07 M⁻¹

COc1ccc2nc3c(C(=O)NCCN(C)CCNC(=O)c4ccc(NCCN(C)C)c5c(O)c6cc(OC)ccc6nc45)ccc(NCCN(C)C)c3c(O)c2c1
IC50 [1]: 890 nM

CN(C)CCNC(=O)c1ccc(NCCCN(C)CCCNc2ccc(C(=O)NCCN(C)C)c3nc4ccccc4c(O)c23)c2c(O)c3ccccc3nc12
Growth [3]: 16% | Growth [4]: 30% | IC50 [1]: 0.43 nM | Growth [5]: 22% | Growth [6]: -6% | Growth [7]: -93% | Growth [8]: -86% | Growth [9]: -90% | Growth [10]: -37% | Growth [11]: 46% | Growth [12]: -52% | Growth [13]: -47% | Growth [14]: -98% | Growth [15]: 38% | Growth [16]: -35% | Growth [17]: -49% | Growth [18]: -74% | Growth [19]: -31% | Growth [20]: 30% | Growth [21]: -55% | Growth [22]: 12% | Growth [23]: -72% | Growth [24]: 20% | K app [2]: 7.5e+07 M⁻¹ | Growth [25]: -96% | Growth [26]: 11% | Growth [27]: -65% | Growth [28]: -26% | Growth [29]: -20%

CN(C)CCNC(=O)c1ccc(NCCCN(C)CCCNc2ccc(C(=O)NCCN(C)C)c3nc4ccccc4cc23)c2cc3ccccc3nc12
IC50 [1]: 47 nM | K app [2]: 9.4e+07 M⁻¹

CN(C)CCNC(=O)c1ccc(NCCN(C)C)c2c(O)c3cc([N+](=O)[O-])ccc3nc12
IC50 [1]: 190 nM

CN(CCNC(=O)c1ccc(Cl)c2c(O)c3ccccc3nc12)CCNC(=O)c1ccc(Cl)c2c(O)c3ccccc3nc12
IC50 [1]: 5500 nM

CN(C)CCNC(=O)c1ccc(NCCCN(C)CCCNc2ccc(C(=O)NCCN(C)C)c3nc4ccc(O)cc4c(O)c23)c2c(O)c3cc(O)ccc3nc12
IC50 [1]: 6900 nM | K app [2]: 7.4e+07 M⁻¹

O=C1c2c(O)ccc(O)c2C(=O)c2c(NCCNCCO)ccc(NCCNCCO)c21 [MITOXANTRONE]
IC50 [1]: 10 nM
